The nature of series [1]: Antiproliferative activity against human Caco2 cells after 72 hrs by MTT-based Mosmann assay relative to control. It is filed as functional. Particulars: Caco-2, 72 h; call rule not given here. Summed up:
(§1)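 Cells seeded at (2.5−3.0) × 10^3 per well, treated after 24 h with compound at final 0.01−100 μM; 0.5−1% DMSO controls. Exposure 3 days (72 h) at 37 °C, 5% CO2; MTT read at 570 nm, 6−8 wells per value. GI50 by NCI formula 100(T − T0)/(C − T0) = 50 versus time-zero and DMSO-control OD; mean ± SD of four experiments.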
A general note: Tetrazolium dyes change colour on reduction, which living cells bring about.

Another series deals with SH-SY5Y. Nature of the series: Antiproliferative activity against human SH-SY5Y cells after 72 hrs by MTT-based Mosmann assay relative to control. It is filed as functional. In short, it runs like this: as §1
A short description of series [2]: Drug level in phosphate buffer treated with (2R,3S,4S,5S)-2-[2-(4-Methoxystyryl)-4,6-dimethoxyphenoxy]-tetrahydro-6-hydroxymethyl-2H-pyran-3,4,5-triol at 5 x 10^-5 M at pH 7.2 at 37 degC after 72 hrs by HPLC analysis in presence of Aspergillus oryzae beta-galactosidase. It is filed as ADME. To be noted: pH 7.2, 72 h. Summed up: (§2)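 Glycoside diluted from DMSO into 0.050 M Na2HPO4/KH2PO4 pH 7.2 to final 5.0 × 10−5 M (≤1.0% DMSO). Almond β-glucosidase (1.2 U/mL) or A. oryzae β-galactosidase (0.7 U/mL) added; 37 °C, shaking at 400 rpm, sampled up to 96 h. Enzyme-free controls run. Reversed-phase HPLC at 305 nm; released aglycone quantified against 10−5−10−6 M calibration curves. Triplicate.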

Series [3] can be described thus: Stability of the compound in phosphate buffer assessed as Aspergillus oryzae beta-galactosidase-mediated compound hydrolysis at 5 x 10^-5 M at pH 7.2 at 37 degC measured within 96 hrs by HPLC analysis. To be noted: pH 7.2, 96 h, 50 µM. The series is classed as ADME. In short, it runs like this:
as §2

Series [4] is described as follows: (§3) Half life in phosphate buffer assessed as almond beta-glucosidase-mediated compound hydrolysis at 5 x 10^-5 M at pH 7.2 at 37 degC measured within 96 hrs by HPLC analysis. It is filed as ADME. Particulars: prunus dulcis, buffer, pH 7.2, 96 h, 50 µM. Summed up: as §2
Series [5] in a line: Inhibition of almond beta-glucosidase using pNP-beta-Glc as substrate assessed as release of p-nitrophenol incubated for 30 mins by spectrophotometric analysis. The arrangement: species or system Prunus dulcis. In short, it runs like this: (§4)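 Substrate at final 6.5 × 10−5 M in DMSO/0.050 M phosphate buffer pH 7.2, 25 °C, with five inhibitor levels (≤1.0% DMSO). Enzyme: 2.0 U/mL yeast α-glucosidase, 2 h; 2.9 U/mL almond β-glucosidase, 30 min. Nitrophenol release read at 400 nm; % inhibition from residual activity versus no-compound activity; IC50 = 50% inhibition. Triplicate; mean ± SD of three experiments.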

The nature of series [6]: Inhibition of Saccharomyces cerevisiae alpha-glucosidase using pNP-alpha-Glc as substrate assessed as release of p-nitrophenol incubated for 2 hrs by spectrophotometric analysis. In short, it runs like this: as §4
Series [7] concerns the target β-galactosidase (Aspergillus Oryzae) (Aspergillus oryzae, UniProt Q2UCU3). The series can be described thus: Inhibition of Aspergillus oryzae beta-galactosidase using oNP-beta-Gal as substrate assessed as release of o-nitrophenol incubated for 30 mins by spectrophotometric analysis. In short, it runs like this:
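Inhibition assay (modified Tsujii method) at 25 °C. Substrate at 6.5 × 10−5 M final in DMSO/phosphate buffer (Na2HPO4/KH2PO4 0.050 M, pH 7.2). Enzyme at 4.0 U/mL. Compound stocks 2.6−4.7 × 10−4 M, five concentrations; DMSO ≤1.0% final. Absorbance read at 400 nm. Percent inhibition taken from residual activity versus no-compound control. IC50 is the mean of three experiments.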

The test system of a further series is beta-glucosidase. Described as §3. The series is classed as ADME. To be noted: prunus dulcis, almond beta-glucosidase in phosphate buffer, pH 7.2. Summed up:
as §2

Another series deals with beta-galactosidase. Nature of the series: Half life in phosphate buffer assessed as Aspergillus oryzae beta-galactosidase-mediated compound hydrolysis at 5 x 10^-5 M at pH 7.2 at 37 degC measured within 96 hrs by HPLC analysis.
Series [8] can be described thus: Antiproliferative activity against human Caco2 cells. To be noted: Caco-2. It is filed as functional, cell-based. Summed up: as §1

Molecules are shown by their SMILES.

Chain of β-galactosidase (Aspergillus Oryzae) (Q2UCU3 whole entry, looked up): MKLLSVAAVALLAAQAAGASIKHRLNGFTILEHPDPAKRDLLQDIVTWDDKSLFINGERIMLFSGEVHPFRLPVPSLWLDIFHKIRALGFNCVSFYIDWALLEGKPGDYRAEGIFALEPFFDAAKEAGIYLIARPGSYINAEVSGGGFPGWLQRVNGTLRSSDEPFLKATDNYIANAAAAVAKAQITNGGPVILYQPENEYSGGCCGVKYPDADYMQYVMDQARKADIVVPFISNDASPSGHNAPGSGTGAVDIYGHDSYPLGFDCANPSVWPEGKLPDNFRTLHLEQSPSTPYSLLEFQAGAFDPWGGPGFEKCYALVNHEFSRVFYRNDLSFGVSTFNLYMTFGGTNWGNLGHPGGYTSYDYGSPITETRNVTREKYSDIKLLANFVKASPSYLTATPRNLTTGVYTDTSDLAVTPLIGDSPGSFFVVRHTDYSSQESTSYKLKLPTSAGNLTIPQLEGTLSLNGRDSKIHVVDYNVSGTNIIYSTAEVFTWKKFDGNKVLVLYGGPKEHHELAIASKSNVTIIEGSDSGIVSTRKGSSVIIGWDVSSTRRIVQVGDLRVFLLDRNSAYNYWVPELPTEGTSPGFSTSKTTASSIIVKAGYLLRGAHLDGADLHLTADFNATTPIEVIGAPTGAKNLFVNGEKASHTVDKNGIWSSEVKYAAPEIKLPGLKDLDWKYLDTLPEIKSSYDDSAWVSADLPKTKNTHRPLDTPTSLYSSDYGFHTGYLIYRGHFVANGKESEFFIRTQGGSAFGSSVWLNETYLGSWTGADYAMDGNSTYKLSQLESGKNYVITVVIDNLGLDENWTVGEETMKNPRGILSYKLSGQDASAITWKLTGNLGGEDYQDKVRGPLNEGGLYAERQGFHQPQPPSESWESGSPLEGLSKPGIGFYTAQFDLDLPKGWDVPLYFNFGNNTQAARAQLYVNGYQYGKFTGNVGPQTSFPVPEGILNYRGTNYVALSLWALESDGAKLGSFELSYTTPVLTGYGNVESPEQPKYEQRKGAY

As for `COc1cc(/C=C/c2cc(OC)cc(OC)c2O)cc(OC)c1`, the GI50 (in series [1]; in the series on SH-SY5Y) was more than 10 µM throughout.
As to `COc1cc(/C=C/c2ccc(OC)c(OC)c2)c(O)c(OC)c1`, the GI50 (as a rule, the concentration that inhibits growth by half) was 3 µM in series [1] and 14.3 µM with SH-SY5Y.
For the compound `COc1ccc(/C=C/c2cc(OC)cc(OC)c2O)cc1`, the Drug metabolism result in series [2] is listed as “metabolite_detected”. The figures for the 50% growth inhibitory concentration (GI50) (in series [1]; in the series on SH-SY5Y) were 5.8 µM and 4.5 µM, respectively.
`COc1ccc(/C=C/c2cc(OC)cc(OC)c2O[C@H]2O[C@H](CO)[C@H](O)[C@H](O)[C@H]2O)cc1`: the Stability entry in series [3] and in [4] was “Stable” each time. The IC50 (as a rule, the midpoint of a concentration-inhibition curve) in series [5] (read-out: IC50) came to 350 µM; in series [6], 201 µM; in [7], 298 µM. Besides, the GI50 in series [1] is more than 10 µM; in the series with SH-SY5Y, 48.4 µM.
As to `COc1cc(/C=C/c2cc(OC)cc(OC)c2O[C@H]2O[C@H](CO)[C@@H](O)[C@H](O)[C@H]2O)cc(OC)c1`, the Stability result in series [3] is listed as “Stable”. Also, in the series with beta-glucosidase, the half-life (commonly the time in which the quantity being followed falls by half) at 50 µM was 70 h. The IC50 in series [5] (read-out: IC50) stood at 272 µM; in series [6], 133 µM; in series [7], 297 µM. The figures for the GI50 (in series [1]; with SH-SY5Y) were 44.2 µM and more than 10 µM, respectively.
On to `COc1cc(/C=C/c2ccc(OC)c(OC)c2)c(O[C@H]2O[C@H](CO)[C@@H](O)[C@H](O)[C@H]2O)c(OC)c1`, for which the Stability result in [3] is reported as “Stable”. For the same compound, in the series on beta-glucosidase, the half-life at 50 µM was 20 h. The results for the IC50 in series [5] (read-out: IC50), in series [6] and in [7] were 192 µM, 78 µM and 258 µM, respectively. Further, the GI50 (in series [1]; in the series with SH-SY5Y) was more than 10 µM in each case.
Take `COc1cc(/C=C/c2cc(OC)cc(OC)c2O[C@H]2O[C@H](CO)[C@H](O)[C@H](O)[C@H]2O)cc(OC)c1`: the Stability result in series [3] and in [4] was “Stable” each time. For the same compound, the IC50 result is “Not Active” in [5], 332 µM in [6] and 296 µM in series [7]. The concentration for 50% growth inhibition (GI50) turned out to be 16 µM in [1] and 22.5 µM in the series with SH-SY5Y.
Turning to `COc1ccc(/C=C/c2cc(OC)cc(OC)c2O[C@H]2O[C@H](CO)[C@@H](O)[C@H](O)[C@H]2O)cc1`, the half-life at 50 µM was 11 h with beta-glucosidase and 77 h with beta-galactosidase. Besides, the IC50 turned out to be 208 µM in series [5] (read-out: IC50) and 91 µM in series [6]. For the same compound, the GI50 in [1] is more than 10 µM; in the series with SH-SY5Y it was 21.9 µM.
Consider `COc1cc(/C=C/c2ccc(OC)c(OC)c2)c(O[C@H]2O[C@H](CO)[C@H](O)[C@H](O)[C@H]2O)c(OC)c1`, for which the Stability result in series [3] and in series [4] was “Stable” throughout. Besides, the half-inhibitory concentration (IC50) in series [5] (read-out: IC50) was found to be 170 µM; in [6], 70 µM; in [7] it was 299 µM. Besides, the GI50 (in series [1]; in the series with SH-SY5Y) was more than 10 µM throughout.
In turn, `COc1cc(/C=C/C(=O)CC(=O)/C=C/c2ccc(O)c(OC)c2)ccc1O` [CURCUMIN] returned an IC50 in series [8] of 10.3 µM.
Consider `CC/C(=C(/CC)c1ccc(O)cc1)c1ccc(O)cc1` [DIETHYLSTILBESTROL], for which the IC50 in [8] was 75 µM.
Take `O=c1[nH]cc(F)c(=O)[nH]1` [FLUOROURACIL]: the values for the GI50 (in [1]; with SH-SY5Y) were 2.2 µM and 1.5 µM, respectively.

The values above are taken from ChEMBL document CHEMBL3739308, “Resveratrol-Related Polymethoxystilbene Glycosides: Synthesis, Antiproliferative Activity, and Glycosidase Inhibition” (J Nat Prod, 2015).
